Results reported in ChEMBL document CHEMBL1138317, “Antibacterial oxazolidinones possessing a novel C-5 side chain. (5R)-trans-3-[3-Fluoro-4- (1-oxotetrahydrothiopyran-4-yl)phenyl]-2- oxooxazolidine-5-carboxylic acid amide (PF-00422602), a new lead compound” (J Med Chem, 2007).
Converted amounts (≈) assume the structure as drawn. The source made the active and inactive calls. The calls are words filed in the database; no cut-off is given here.

Assays:
[1] = AUC (0 to 24 hrs) in Sprague-Dawley rat plasma at 200 mg/kg/day, po after 14 days; format: ADME, organism-based; set-up: dose 200 mg/kg/day, time < 24 hr, route oral
Summary of the method: (§1)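 Female Sprague-Dawley rats received vehicle or drug by oral gavage daily for 14 days, at doses of 40-1000 (mg/kg)/day across the studies. End points were moribundity or lethality, hematology (RBC, hemoglobin, hematocrit, reticulocytes), bone marrow M:E ratio and plasma AUC(0-24).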

Staphylococcus aureus [2] = assay: Antibacterial activity against Staphylococcus aureus UC76 in po dosed CD1 mouse systemic infection model assessed as mortality after 7 days; format: functional
Staphylococcus aureus [3] = assay: Antibacterial activity against levofloxacin-oxacillin-resistant Staphylococcus aureus UC76 SA1 by micro-broth technology; format: functional
Summary of the method: (§2)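 Drug-resistant panel strains (levofloxacin/oxacillin-resistant S. aureus, levofloxacin/penicillin-resistant S. pneumoniae, vancomycin-resistant E. faecalis and E. faecium). Broth microdilution MIC in µg/mL; value reported as MIC90 across the strains of each resistant group.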

Staphylococcus aureus [4] = assay: Antibacterial activity against methicillin-resistant Staphylococcus aureus SA1417 in po dosed CD1 mouse systemic infection model assessed as mortality after 7 days; format: functional
Enterococcus faecium = assay: Antibacterial activity against vancomycin-resistant Enterococcus faecium by micro-broth technology; format: functional; summary of the method: as §2
Enterococcus = assay: Bacteriostatic activity against Enterococcus after 48 hrs by time kill study; format: functional, organism-based
Rattus norvegicus [5] = assay: Effect on hematology in Sprague-Dawley rat assessed as decrease in reticulocytes at 200 mg/kg/day after 14 days; format: ADME, organism-based; set-up: scale not given: the % may be the effect or the level left; conditions: in vivo, 336 h; summary of the method: as §1
Staphylococcus aureus [6] = assay: Antibacterial activity against […] in po dosed CD1 mouse systemic infection model assessed as mortality after 7 days; format: functional
[7] = biological target: T1, Amine oxidase [flavin-containing] A (Homo sapiens, UniProt P21397); assay: Inhibition of human recombinant MAOA
T1 sequence (P21397 whole entry): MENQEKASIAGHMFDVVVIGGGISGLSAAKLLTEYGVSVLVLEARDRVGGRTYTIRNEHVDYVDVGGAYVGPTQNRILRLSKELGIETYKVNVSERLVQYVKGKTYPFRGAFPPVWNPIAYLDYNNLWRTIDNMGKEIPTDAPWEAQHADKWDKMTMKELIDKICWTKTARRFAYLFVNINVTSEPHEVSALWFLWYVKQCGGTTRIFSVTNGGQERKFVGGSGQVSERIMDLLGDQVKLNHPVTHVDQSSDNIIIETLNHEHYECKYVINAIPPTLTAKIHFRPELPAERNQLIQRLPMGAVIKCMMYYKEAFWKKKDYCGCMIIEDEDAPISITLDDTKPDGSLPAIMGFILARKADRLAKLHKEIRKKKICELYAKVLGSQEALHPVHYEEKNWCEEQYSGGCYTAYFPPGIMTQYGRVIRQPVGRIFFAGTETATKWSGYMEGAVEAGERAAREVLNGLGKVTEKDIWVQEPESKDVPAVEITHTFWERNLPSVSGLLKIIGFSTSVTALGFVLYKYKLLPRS

Rattus norvegicus [8] = assay: Effect on hematology in Sprague-Dawley rat assessed as decrease in red blood cells at 200 mg/kg/day, po after 14 days; format: ADME, organism-based; set-up: route oral; scale not given: the % may be the effect or the level left; conditions: in vivo, 336 h; summary of the method: as §1
Streptococcus pneumoniae [9] = assay: Bactericidal activity against Streptococcus pneumoniae after 48 hrs by time kill study; format: functional, organism-based
Summary of the method: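 Time-kill study: bacteria exposed continuously to drug at 2-16× the MIC and sampled over 48 h to assess eradication.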

Escherichia coli = assay: Inhibition of protein synthesis in Escherichia coli by cell-free transcription-translation assay; format: functional
Summary of the method: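 E. coli cell-free coupled transcription/translation run in microtiter format with a luciferase reporter; luminescence was the read-out for protein synthesis.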

[10] = AUC (0 to 24 hrs) in Sprague-Dawley rat plasma at 40 mg/kg/day after 14 days; format: ADME, organism-based; set-up: dose 40 mg/kg/day, time < 24 hr; summary of the method: as §1
Staphylococcus = assay: Bacteriostatic activity against Staphylococcus after 48 hrs by time kill study; format: functional, organism-based
Enterococcus faecalis = assay: Antibacterial activity against vancomycin-resistant Enterococcus faecalis MGH2 EF1 by microbroth technology; format: functional; summary of the method: as §2
Rattus norvegicus [11] = assay: Toxicity in Sprague-Dawley rat at 1000 mg/kg/day, po after 14 days; format: organism-based; set-up: route oral; conditions: in vivo, 336 h; summary of the method: as §1
Rattus norvegicus [12] = assay: Effect on hematology in Sprague-Dawley rat assessed as decrease in hemoglobin at 200 mg/kg/day, po after 14 days; format: ADME, organism-based; set-up: route oral; scale not given: the % may be the effect or the level left; conditions: in vivo, 336 h; summary of the method: as §1
Streptococcus pyogenes = assay: Antibacterial activity against Streptococcus pyogenes C203 by micro-broth technology; format: functional
Streptococcus pneumoniae [13] = assay: Antibacterial activity against levofloxacin-penicillin-resistant Streptococcus pneumoniae SV1 SP3 by microbroth technology; format: functional; summary of the method: as §2
Rattus norvegicus [14] = assay: Effect on hematology in Sprague-Dawley rat assessed as increase in hematocrit at 200 mg/kg/day, po after 14 days; format: ADME, organism-based; set-up: route oral; conditions: in vivo, 336 h
Moraxella catarrhalis = assay: Antibacterial activity against Moraxella catarrhalis by microbroth technology; format: functional
Summary of the method: (§3)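 MIC determined by broth microdilution, reported in µg/mL.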

Haemophilus influenzae = assay: Antibacterial activity against Haemophilus influenzae by micro-broth technology; format: functional; summary of the method: as §3
[15] = Bioavailability in Sprague-Dawley rat at 20 mg/kg, po; format: ADME, organism-based; conditions: Sprague-Dawley, in vivo
[16] = Volume of distribution at steady state in Sprague-Dawley rat at 10 mg/kg, iv; format: ADME, organism-based; set-up: dose 10 mg/kg, route intravenous; conditions: in vivo, read-out: Vdss
[17] = AUC in Sprague-Dawley rat at 20 mg/kg, po; format: ADME, organism-based, Plasma; set-up: dose 20 mg/kg, route oral; conditions: Sprague-Dawley, plasma
[18] = Clearance in Sprague-Dawley rat at 10 mg/kg, iv; format: ADME, organism-based; set-up: dose 10 mg/kg, route intravenous; conditions: in vivo
[19] = Half life in Sprague-Dawley rat at 20 mg/kg, po; format: ADME, organism-based; set-up: dose 20 mg/kg, route oral; conditions: in vivo
[20] = Cmax in Sprague-Dawley rat at 20 mg/kg, po; format: ADME, organism-based; set-up: dose 20 mg/kg, route oral; conditions: in vivo

| SMILES | PD50 (Staphylococcus aureus [2]) [mg/kg] | MIC90 (Staphylococcus aureus [3]) [µg/mL] | MIC90 (Enterococcus faecium) [µg/mL] | IC50 [7] [µM] | IC50 (Escherichia coli) [µM] | MIC90 (Enterococcus faecalis) [µg/mL] | MIC90 (Streptococcus pneumoniae [13]) [µg/mL] | MIC (Moraxella catarrhalis) [µg/mL] | MIC (Haemophilus influenzae) [µg/mL] | further results |
| --- | --- | --- | --- | --- | --- | --- | --- | --- | --- | --- |
| CC(=O)NC[C@H]1CN(c2ccc(N3CCOCC3)c(F)c2)C(=O)O1 [LINEZOLID] | 3.1 | 4 (≈ 11.9 µM) | 4 (≈ 11.9 µM) | 53 | 3.6 | 2 (≈ 5.93 µM) | 1 (≈ 2.96 µM) |  |  | AUC at 24 h [1]: 666 µg·h/mL; PD50 (Staphylococcus aureus [4]): 6.25 mg/kg; Activity (Enterococcus): Active; Activity (Rattus norvegicus [5]): 97%; PD50 (Staphylococcus aureus [6]): 5 mg/kg; Activity (Rattus norvegicus [8]): 9%; Activity (Streptococcus pneumoniae [9]): Active; AUC at 24 h [10]: 105 µg·h/mL; Activity (Staphylococcus): Active; Activity (Rattus norvegicus [11]): Toxic; Activity (Rattus norvegicus [12]): 9%; MIC (Streptococcus pyogenes): 4 µg/mL (≈ 11.9 µM); Activity (Rattus norvegicus [14]): -9% |
| NC(=O)[C@H]1CN(c2ccc(N3CCOCC3)c(F)c2)C(=O)O1 | 8.22 |  |  | 146 | 23 |  |  | > 8 | > 8 | MIC (Staphylococcus aureus [3]): 4 µg/mL (≈ 12.9 µM); MIC (Enterococcus faecium): 32 µg/mL (≈ 103 µM); MIC (Enterococcus faecalis): 32 µg/mL (≈ 103 µM); MIC (Streptococcus pneumoniae [13]): 4 µg/mL (≈ 12.9 µM) |
| NC(=O)[C@H]1CN(c2cc(F)c(N3CCOCC3)c(F)c2)C(=O)O1 | 6.7 | 4 (≈ 12.2 µM) | 8 (≈ 24.4 µM) | 63 | 17 | 8 (≈ 24.4 µM) | 4 (≈ 12.2 µM) | > 8 | > 8 |  |
| NC(=O)[C@H]1CN(c2cc(F)c(C3CC[S+]([O-])CC3)c(F)c2)C(=O)O1 (stereo partly drawn) | 1.1 | 2 (≈ 5.58 µM) | 2 (≈ 5.58 µM) | 355 | 3.6 | 2 (≈ 5.58 µM) | 2 (≈ 5.58 µM) | > 8 | > 8 | bioavailability [15]: 65%; Vd [16]: 0.83 L/kg; AUC [17]: 15.4 µg·h/mL; clearance [18]: 12.8 mL/min/kg; half-life [19]: 2.24 h; Cmax [20]: 4690 ng/mL |
